Activity calls are given as the source filed them. No cut-off for these calls is given here.
Assays:
[1] = target: Cannabinoid receptor 1 (Homo sapiens) (UniProt P21554); assay: Inhibition of CB1 receptor (unknown origin) at 10 uM relative to control
Method in brief: (§1)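 Single-point screen at 10 μM across receptor, ion channel and enzyme binding or activity assays. Expressed as percent inhibition versus control; negative values denote stimulation.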

Mus musculus [2] = assay: Antipsychotic activity in methamphetamine-induced hyperactivity in ICR mouse assessed as minimum effective dose administered orally; assay type: functional; details: route po, read-out: MED
[3] = target: Collagenase 3 (Homo sapiens) (UniProt P45452); assay: Inhibition of MMP13 (unknown origin) at 10 uM relative to control
Method in brief: (§2)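 Enzyme activity assays from the same 98-target biochemical panel. Single test concentration of 10 µM. Read-out is % inhibition of enzyme activity relative to control; negative percentages indicate activation of the enzyme.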

Homo sapiens [4] = organism: Homo sapiens; assay: Inhibition of Glutamate kainate receptor (unknown origin) at 10 uM relative to control
Method in brief: (§3)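 Part of a 98-target external biochemical selectivity panel that used radioligand/receptor binding-type assays. Compound tested once at 10 µM. Results are reported as % inhibition versus control; negative values mean stimulation of receptor activity.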

[5] = target: D(3) dopamine receptor (Homo sapiens) (UniProt P35462); assay: Inhibition of Dopamine D3 receptor (unknown origin) at 10 uM relative to control; method in brief: as §3
[6] = target: Protein kinase C (PKC) (Homo sapiens) (UniProt O94806+P41743+P17252+P05129+Q05655+P05771+Q05513+Q02156+P24723+Q15139+Q04759); assay: Inhibition of Protein kinase C (unknown origin) at 10 uM relative to control; assay type: protein assay; method in brief: as §2
Mus musculus [7] = assay: Antipsychotic activity in C57BL/6N mouse assessed as increase in c-fos positive cells in entorhinal cortex at 30 mg/kg, po measured for 2 hrs by immunohistochemistry analysis; assay type: functional, organism-based
Homo sapiens [8] = organism: Homo sapiens; assay: Inhibition of dopamine receptor (unknown origin) at 10 uM relative to control
Method in brief: (§4)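 Binding and enzyme panel run by an outside contractor against receptors, ion channels and enzymes. Each assay used a single 10 μM test concentration, and results are expressed as percent inhibition. A negative value means stimulation of receptor activity or activation of enzyme activity.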

[9] = target: GABA-A receptor; anion channel (Homo sapiens) (UniProt P14867+P47870+P18507+P28472+P48169+Q99928+Q9UN88+P34903+O00591+O14764+Q8N1C3+P18505+P78334+P47869+P31644+Q16445); assay: Inhibition of GABA receptor (unknown origin) at 10 uM relative to control; assay type: protein-complex assay; method in brief: as §3
[10] = target: Rho-associated protein kinase 1 (Homo sapiens) (UniProt Q13464); assay: Inhibition of ROCK1 (unknown origin) at 10 uM relative to control; method in brief: as §2
Chain of Rho-associated protein kinase 1 (Homo sapiens) (Q13464 2-1354 limits assumed): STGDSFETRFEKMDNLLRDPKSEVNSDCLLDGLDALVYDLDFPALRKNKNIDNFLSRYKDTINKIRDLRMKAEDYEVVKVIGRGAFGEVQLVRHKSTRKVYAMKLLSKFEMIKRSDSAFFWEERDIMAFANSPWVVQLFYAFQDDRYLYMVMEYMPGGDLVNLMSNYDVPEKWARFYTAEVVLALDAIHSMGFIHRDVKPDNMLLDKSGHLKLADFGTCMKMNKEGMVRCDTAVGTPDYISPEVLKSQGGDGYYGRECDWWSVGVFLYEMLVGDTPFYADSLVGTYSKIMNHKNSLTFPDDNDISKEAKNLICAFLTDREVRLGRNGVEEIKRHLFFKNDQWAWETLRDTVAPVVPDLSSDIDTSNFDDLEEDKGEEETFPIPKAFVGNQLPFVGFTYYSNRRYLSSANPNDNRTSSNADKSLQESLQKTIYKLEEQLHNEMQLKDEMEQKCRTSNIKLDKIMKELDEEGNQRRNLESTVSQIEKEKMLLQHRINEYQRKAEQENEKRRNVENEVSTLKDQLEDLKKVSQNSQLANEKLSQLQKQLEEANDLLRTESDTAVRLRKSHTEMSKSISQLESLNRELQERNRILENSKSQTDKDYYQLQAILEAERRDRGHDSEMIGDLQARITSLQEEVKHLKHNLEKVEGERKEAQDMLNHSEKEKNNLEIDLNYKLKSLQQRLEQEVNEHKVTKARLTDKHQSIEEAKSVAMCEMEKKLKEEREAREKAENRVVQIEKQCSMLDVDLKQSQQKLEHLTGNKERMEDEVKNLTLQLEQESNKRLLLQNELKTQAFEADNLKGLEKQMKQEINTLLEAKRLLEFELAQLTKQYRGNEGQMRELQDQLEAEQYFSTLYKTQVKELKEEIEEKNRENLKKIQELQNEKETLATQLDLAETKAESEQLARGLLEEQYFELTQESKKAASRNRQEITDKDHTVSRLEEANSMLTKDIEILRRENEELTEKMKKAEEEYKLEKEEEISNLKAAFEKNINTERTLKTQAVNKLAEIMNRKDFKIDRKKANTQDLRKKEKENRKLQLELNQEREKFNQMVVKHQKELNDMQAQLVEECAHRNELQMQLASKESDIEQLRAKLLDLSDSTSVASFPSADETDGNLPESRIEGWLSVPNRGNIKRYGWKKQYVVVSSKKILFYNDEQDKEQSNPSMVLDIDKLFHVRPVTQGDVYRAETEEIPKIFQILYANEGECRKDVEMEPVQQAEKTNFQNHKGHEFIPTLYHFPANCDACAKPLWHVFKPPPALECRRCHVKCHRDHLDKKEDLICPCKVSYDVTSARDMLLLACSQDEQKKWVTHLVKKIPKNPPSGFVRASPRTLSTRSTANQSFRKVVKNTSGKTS

[11] = target: Glutamate [NMDA] receptor (Homo sapiens) (UniProt Q05586+Q12879+Q13224+O15399+O60391+Q14957+Q8TCU5); assay: Inhibition of Glutamate NMDA receptor (unknown origin) at 10 uM in presence of glycine relative to control; assay type: protein-complex assay; method in brief: as §3
[12] = target: Serotonin 2 (5-HT2) receptor (Homo sapiens) (UniProt P41595+P28223+P28335); assay: Inhibition of Serotonin 5-HT2 receptor (unknown origin) at 10 uM relative to control; assay type: protein assay; method in brief: as §3
[13] = target: Muscarinic acetylcholine receptor M1 (Homo sapiens) (UniProt P11229); assay: Inhibition of Muscarinic M1 receptor (unknown origin) at 10 uM relative to control; method in brief: as §3
Chain of Muscarinic acetylcholine receptor M1 (Homo sapiens) (P11229 whole entry): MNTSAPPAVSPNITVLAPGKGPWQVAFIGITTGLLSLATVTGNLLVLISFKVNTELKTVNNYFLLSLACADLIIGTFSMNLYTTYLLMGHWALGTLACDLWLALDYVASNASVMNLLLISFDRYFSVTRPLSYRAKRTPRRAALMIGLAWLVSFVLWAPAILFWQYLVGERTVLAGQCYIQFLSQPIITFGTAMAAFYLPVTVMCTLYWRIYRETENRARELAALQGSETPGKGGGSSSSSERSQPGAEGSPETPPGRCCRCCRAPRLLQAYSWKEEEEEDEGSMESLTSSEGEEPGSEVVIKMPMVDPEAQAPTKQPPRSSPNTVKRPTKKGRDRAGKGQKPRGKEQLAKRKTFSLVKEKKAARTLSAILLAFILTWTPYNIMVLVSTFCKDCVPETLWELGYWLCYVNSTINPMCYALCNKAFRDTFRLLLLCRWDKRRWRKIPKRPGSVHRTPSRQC

[14] = target: Type-1 angiotensin II receptor (Homo sapiens) (UniProt P30556); assay: Inhibition of AT1 receptor (unknown origin) at 10 uM relative to control; method in brief: as §1
Chain of Type-1 angiotensin II receptor (Homo sapiens) (P30556 whole entry): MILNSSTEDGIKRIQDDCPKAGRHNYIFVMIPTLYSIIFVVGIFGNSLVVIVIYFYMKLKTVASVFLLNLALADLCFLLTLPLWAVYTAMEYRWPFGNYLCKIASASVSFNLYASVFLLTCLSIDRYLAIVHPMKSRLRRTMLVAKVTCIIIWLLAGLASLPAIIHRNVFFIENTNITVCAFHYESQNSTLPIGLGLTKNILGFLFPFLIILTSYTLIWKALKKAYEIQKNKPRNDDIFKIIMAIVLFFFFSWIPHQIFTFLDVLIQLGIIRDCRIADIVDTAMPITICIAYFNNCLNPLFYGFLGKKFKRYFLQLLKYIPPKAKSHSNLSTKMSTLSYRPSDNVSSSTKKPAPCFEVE

[15] = target: T1, G protein-coupled receptor 52 (Rattus norvegicus, UniProt A0A8I5ZQK1); assay: Agonist activity at rat GPR52 expressed in CHO cells assessed as increase in intracellular cAMP level incubated for 30 mins by Alphascreen assay; assay type: cell-based
T1 sequence (A0A8I5ZQK1 whole entry): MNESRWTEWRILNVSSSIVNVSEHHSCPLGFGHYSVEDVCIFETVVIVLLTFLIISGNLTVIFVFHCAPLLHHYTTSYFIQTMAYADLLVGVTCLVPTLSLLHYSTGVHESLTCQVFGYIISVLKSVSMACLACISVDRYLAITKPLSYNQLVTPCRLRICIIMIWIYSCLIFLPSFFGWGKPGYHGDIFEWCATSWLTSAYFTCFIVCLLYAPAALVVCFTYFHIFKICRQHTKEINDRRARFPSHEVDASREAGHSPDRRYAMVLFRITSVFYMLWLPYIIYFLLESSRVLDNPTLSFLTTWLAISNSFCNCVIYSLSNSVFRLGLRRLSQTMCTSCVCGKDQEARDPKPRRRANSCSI
Method in brief: (§5)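 CHO cells stably expressing human, mouse or rat GPR52, plus naïve CHO cells, at 10,000 cells/well. Stimulated in cAMP assay buffer for 30 min at 37 °C. Intracellular cAMP read by AlphaScreen.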

[16] = target: Voltage-gated L-type calcium channel (Homo sapiens, UniProt O60840+Q01668+Q13698+Q13936); assay: Inhibition of Calcium channel L-type (unknown origin) at 10 uM in presence of phenylalkylamine relative to control; assay type: protein assay; details: probe phenylalkylamine; method in brief: as §1
[17] = target: 5-hydroxytryptamine receptor 4 (Homo sapiens) (UniProt Q13639); assay: Inhibition of Serotonin 5-HT4 receptor (unknown origin) at 10 uM relative to control; method in brief: as §3
Chain of 5-hydroxytryptamine receptor 4 (Homo sapiens) (Q13639 whole entry): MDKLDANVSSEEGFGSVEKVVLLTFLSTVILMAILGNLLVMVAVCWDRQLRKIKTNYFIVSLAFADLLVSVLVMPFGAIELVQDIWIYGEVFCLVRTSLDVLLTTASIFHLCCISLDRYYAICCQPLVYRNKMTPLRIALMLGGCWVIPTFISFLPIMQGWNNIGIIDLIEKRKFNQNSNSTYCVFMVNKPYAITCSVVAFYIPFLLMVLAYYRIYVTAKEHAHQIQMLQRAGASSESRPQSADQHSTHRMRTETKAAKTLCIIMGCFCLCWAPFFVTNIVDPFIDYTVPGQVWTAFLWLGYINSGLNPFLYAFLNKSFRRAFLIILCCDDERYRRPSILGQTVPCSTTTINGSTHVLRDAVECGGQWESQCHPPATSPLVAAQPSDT

Mus musculus [18] = assay: Antipsychotic activity in C57BL/6N mouse assessed as increase in c-fos positive cells in dorsolateral striatum at 30 mg/kg, po measured for 2 hrs by immunohistochemistry analysis; assay type: functional, organism-based
[19] = target: T1, G protein-coupled receptor 52; assay: Agonist activity at GPR52 in rat Striatal neuron assessed as increase in intracellular cAMP level […] by Alphascreen assay; assay type: cell-based
[20] = target: Delta-type opioid receptor (Homo sapiens) (UniProt P41143); assay: Inhibition of opioid delta receptor (unknown origin) at 10 uM relative to control; method in brief: as §4
[21] = target: D(2) dopamine receptor (Homo sapiens) (UniProt P14416); assay: Inhibition of Dopamine D2 receptor (unknown origin) at 10 uM relative to control; method in brief: as §3
[22] = target: T2, G protein-coupled receptor 52 (Rattus norvegicus) (UniProt A0A8I5ZQK1); assay: Agonist activity at GPR52 in rat Striatal neuron assessed as increase in CREB phosphorylation […] by Alphascreen assay; assay type: cell-based; details: filed as agonist
T2 sequence (A0A8I5ZQK1 as listed by the source): as the sequence (A0A8I5ZQK1 whole entry) above

[23] = target: Kappa-type opioid receptor (Homo sapiens) (UniProt P41145); assay: Inhibition of opioid kappa receptor (unknown origin) at 10 uM relative to control; method in brief: as §4
Homo sapiens [24] = organism: Homo sapiens; assay: Inhibition of non-selective GABAB receptor (unknown origin) at 10 uM relative to control; method in brief: as §4
Homo sapiens [25] = organism: Homo sapiens; assay: Inhibition of NA+/K+ ATPase (unknown origin) at 10 uM relative to control; method in brief: as §2
[26] = target: G-protein coupled receptor 52 (Homo sapiens, UniProt Q9Y2T5); assay: Agonist activity at human GPR52 expressed in CHO cells assessed as increase in intracellular cAMP level incubated for 30 mins by Alphascreen assay; assay type: functional, cell-based; method in brief: as §5
Chain of G-protein coupled receptor 52 (Q9Y2T5 whole entry): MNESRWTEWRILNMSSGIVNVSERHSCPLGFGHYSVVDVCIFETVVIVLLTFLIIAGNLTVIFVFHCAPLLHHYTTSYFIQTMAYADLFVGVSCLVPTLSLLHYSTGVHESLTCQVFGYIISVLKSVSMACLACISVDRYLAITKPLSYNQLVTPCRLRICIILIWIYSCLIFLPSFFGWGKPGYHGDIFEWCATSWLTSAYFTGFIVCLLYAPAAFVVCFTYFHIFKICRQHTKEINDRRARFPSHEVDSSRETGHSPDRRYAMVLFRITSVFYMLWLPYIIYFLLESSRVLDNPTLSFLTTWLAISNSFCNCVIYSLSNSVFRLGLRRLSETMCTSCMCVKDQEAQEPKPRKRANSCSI

[27] = target: Muscarinic acetylcholine receptor M2 (Homo sapiens) (UniProt P08172); assay: Inhibition of Muscarinic M2 receptor (unknown origin) at 10 uM relative to control; method in brief: as §3
Chain of Muscarinic acetylcholine receptor M2 (Homo sapiens) (P08172 whole entry): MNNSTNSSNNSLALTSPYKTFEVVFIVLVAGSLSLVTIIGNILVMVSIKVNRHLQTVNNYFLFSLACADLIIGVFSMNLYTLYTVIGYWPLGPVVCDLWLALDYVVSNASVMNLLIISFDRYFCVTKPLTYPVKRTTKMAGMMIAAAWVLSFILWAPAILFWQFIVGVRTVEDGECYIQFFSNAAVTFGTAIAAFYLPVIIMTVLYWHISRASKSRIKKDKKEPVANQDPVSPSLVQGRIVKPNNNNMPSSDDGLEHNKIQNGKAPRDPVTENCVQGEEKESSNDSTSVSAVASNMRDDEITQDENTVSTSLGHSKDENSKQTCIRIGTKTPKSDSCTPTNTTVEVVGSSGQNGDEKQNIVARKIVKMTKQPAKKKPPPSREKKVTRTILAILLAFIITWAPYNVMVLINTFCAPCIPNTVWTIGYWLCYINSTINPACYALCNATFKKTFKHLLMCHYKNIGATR

[28] = target: T2, G protein-coupled receptor 52 (Rattus norvegicus); assay: Agonist activity at GPR52 in rat Striatal neuron assessed as increase in c-fos mRNA expression by RT-PCR analysis; assay type: cell-based; details: filed as agonist
Method in brief: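 Rat primary striatal neurons (E18–19), used at DIV 13–16. Treated in HBSS with 5 mM HEPES pH 7.5 and 0.5% fatty-acid-free BSA for 15 or 60 min at 37 °C. Cells were homogenized in RLT buffer and IEG mRNA was quantified by qPCR using absolute or ΔΔCt relative quantification.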

[29] = target: Beta-2 adrenergic receptor (Homo sapiens) (UniProt P07550); assay: Inhibition of Adrenergic beta2 receptor (unknown origin) at 10 uM relative to control; method in brief: as §1
Chain of Beta-2 adrenergic receptor (Homo sapiens) (P07550 whole entry, looked up): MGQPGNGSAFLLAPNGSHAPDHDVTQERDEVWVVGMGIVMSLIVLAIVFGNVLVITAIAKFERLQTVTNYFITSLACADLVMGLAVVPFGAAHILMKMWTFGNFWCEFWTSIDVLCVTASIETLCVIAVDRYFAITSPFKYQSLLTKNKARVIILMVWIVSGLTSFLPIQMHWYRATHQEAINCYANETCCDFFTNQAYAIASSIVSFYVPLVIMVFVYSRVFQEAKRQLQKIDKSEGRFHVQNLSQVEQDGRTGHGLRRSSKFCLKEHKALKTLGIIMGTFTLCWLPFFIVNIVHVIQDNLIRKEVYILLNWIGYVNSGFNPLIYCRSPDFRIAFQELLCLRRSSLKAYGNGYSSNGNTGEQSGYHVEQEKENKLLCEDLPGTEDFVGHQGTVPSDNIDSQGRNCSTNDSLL

Homo sapiens [30] = organism: Homo sapiens; assay: Inhibition of Sodium channel Site 2 (unknown origin) at 10 uM relative to control; method in brief: as §4

Chain of Cannabinoid receptor 1 (Homo sapiens) (P21554 whole entry): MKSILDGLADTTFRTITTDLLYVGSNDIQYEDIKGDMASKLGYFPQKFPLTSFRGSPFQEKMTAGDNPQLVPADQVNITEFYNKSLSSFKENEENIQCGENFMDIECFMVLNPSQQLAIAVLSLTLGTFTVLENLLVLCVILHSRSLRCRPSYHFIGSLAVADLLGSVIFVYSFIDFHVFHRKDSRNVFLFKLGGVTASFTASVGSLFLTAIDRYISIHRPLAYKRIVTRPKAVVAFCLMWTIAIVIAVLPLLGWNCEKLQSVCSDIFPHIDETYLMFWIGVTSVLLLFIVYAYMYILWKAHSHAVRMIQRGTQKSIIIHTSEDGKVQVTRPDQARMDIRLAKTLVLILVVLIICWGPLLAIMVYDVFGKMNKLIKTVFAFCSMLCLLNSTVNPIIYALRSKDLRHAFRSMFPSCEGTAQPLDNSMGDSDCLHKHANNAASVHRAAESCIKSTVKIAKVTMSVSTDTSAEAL

Work on Cc1cc(-n2nc(Cc3cc(F)cc(C(F)(F)F)c3)nc2C)ccc1C(N)=O [TP-024] yielded an inhibition [1] of -4%, a minimal effective dose (Mus musculus [2]) of 10 mg/kg and an inhibition [3] of 1%. For the same compound, the inhibition (Homo sapiens [4]) was 2%, the inhibition [5] was 8% and the inhibition [6] was -5%. The Activity (Mus musculus [7]) was “Active”, the inhibition (Homo sapiens [8]) was -1% and the inhibition [9] was 2%. The inhibition [10] was 9%, the inhibition [11] was 3% and the inhibition [12] was 14%. It also gave an inhibition [13] of 4%, an inhibition [14] of 9% and an EC50 [15] of 135 nM. For the same compound, the inhibition at 10 µM [16] was -6%, the inhibition [17] was 4% and the Activity (Mus musculus [18]) was “inactive”. For the same compound, the EC50 [19] was 151 nM, the inhibition [20] was 4% and the inhibition [21] was 5%. For the same compound, the Activity [22] was “Active”, the inhibition [23] was -9% and the inhibition (Homo sapiens [24]) was 0%. It also gave an inhibition (Homo sapiens [25]) of -2%, an EC50 [26] of 93.3 nM and an inhibition [27] of -6%. For the same compound, the Activity [28] was “Active”, the inhibition [29] was -5% and the inhibition (Homo sapiens [30]) was 1%.
